One may read the IC50 as the point on the concentration scale where inhibition reaches its midpoint. In general, CC50 refers to the concentration at which the toxic effect on the cells reaches its halfway point. Low readings indicate harm at low concentration, high ones better tolerance by the cells. As a reminder, the inhibition is how much of the control response was suppressed.

Calls of active or inactive are those of the source. The calls are words filed in the database; no cut-off is given here.

The target of series [1] is Phosphatidylinositol 4,5-bisphosphate 3-kinase catalytic subunit gamma isoform (Homo sapiens, UniProt P48736). Description: Inhibition of histidine-tagged recombinant human full length PI3Kgamma expressed in insect cells preincubated for 15 mins followed by addition of cold ATP/gamma32P-ATP measured after 15 mins in presence of MgCl2.
The nature of series [2]: Cytotoxicity against human Huh7.5 cells after 3 days by presto blue assay. Format: cell-based, Huh-7. The procedure, abridged:
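Huh7.5 cells stably infected with J6/JFH1-GLuc, kept in DMEM/10% FBS, glutamine, NEAA, pen/strep at 37 °C, 5% CO2. 10,000 cells/well; serially diluted compound added 1 h after plating; 3-day incubation. Replication read as Gaussia luciferase activity in supernatant; viability by Presto Blue.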

In series [3] the target is T1, Phosphatidylinositol 3-kinase C2 domain-containing subunit gamma (Homo sapiens, UniProt O75747).
T1 sequence (O75747 whole entry): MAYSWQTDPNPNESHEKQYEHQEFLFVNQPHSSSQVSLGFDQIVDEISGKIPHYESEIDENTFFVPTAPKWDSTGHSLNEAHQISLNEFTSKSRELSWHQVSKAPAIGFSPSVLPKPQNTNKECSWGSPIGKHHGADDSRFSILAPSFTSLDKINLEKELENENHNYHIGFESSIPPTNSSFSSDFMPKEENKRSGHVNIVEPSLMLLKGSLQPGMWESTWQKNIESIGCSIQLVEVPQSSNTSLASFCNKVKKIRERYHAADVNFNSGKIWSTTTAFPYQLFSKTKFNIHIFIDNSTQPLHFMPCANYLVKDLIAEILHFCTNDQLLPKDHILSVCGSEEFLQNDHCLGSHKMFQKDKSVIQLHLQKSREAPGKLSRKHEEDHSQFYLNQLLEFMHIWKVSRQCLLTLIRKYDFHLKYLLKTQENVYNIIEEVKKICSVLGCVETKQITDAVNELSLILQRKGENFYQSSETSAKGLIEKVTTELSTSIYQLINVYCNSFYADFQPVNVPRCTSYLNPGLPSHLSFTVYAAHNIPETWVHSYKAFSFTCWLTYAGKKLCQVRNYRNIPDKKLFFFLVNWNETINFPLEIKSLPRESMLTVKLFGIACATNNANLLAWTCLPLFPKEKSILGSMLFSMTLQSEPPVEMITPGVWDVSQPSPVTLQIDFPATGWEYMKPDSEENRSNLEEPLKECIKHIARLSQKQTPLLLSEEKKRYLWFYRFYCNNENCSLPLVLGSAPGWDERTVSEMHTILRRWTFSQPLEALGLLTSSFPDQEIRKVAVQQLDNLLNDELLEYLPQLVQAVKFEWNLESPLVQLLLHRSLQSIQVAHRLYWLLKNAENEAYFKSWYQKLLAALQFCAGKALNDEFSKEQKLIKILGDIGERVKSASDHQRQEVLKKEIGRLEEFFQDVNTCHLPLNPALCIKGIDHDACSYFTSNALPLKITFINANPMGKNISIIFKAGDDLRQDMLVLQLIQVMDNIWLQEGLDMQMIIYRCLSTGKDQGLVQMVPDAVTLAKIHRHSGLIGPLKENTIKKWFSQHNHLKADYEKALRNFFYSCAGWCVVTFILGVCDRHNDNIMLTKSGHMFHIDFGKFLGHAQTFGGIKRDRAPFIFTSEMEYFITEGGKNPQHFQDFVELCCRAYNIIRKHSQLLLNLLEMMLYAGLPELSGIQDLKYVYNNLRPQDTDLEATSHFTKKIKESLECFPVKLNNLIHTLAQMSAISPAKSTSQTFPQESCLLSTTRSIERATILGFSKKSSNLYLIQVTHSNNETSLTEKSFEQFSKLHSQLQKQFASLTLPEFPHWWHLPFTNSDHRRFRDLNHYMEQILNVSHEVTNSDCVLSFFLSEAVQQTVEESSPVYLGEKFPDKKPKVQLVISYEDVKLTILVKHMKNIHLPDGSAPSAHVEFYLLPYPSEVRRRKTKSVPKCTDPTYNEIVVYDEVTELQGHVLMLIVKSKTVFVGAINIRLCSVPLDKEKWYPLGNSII
Description: Inhibition of N-terminal GST-tagged recombinant human full length PI3KC2gamma expressed in baculovirus infected Sf21 insect cells preincubated for 15 mins followed by addition of cold ATP/gamma32P-ATP measured after 15 mins. In outline: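 1 nM PI3KC2γ, 15 min inhibitor preincubation, 15 min reaction. Final: 50 mM HEPES pH 7.5, 100 mM NaCl, 0.03% CHAPS, 10 mM MgCl2, 1 mM EGTA, 2 mM DTT, 100 µM PI (PI:DOPS:DOPC), 500 ng/µL BSA, 2% DMSO, 10 µM ATP, 2 uCi γ32P-ATP. Nitrocellulose capture, phosphorimaging.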

Series [4] is described as follows: Inhibition of N-terminal flag-tagged recombinant human full length PI4K3alpha expressed in baculovirus infected Sf21 insect cells preincubated for 15 mins followed by addition of cold ATP/gamma32P-ATP measured after 25 mins. The procedure, abridged:
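Purchased PI4KIIIα at 1.2 nM; 15 min inhibitor preincubation, 25 min reaction in 20 mM Bis-Tris propane pH 7.5, 10 mM MgCl2, 0.075 mM Triton X-100, 0.5 mM EGTA, 1 mM DTT, 100 µM PI (PI:DOPS:DOPC), 500 ng/µL BSA, 2% DMSO, 10 µM ATP, 2 uCi γ32P-ATP. Radiolabel captured on nitrocellulose, phosphorimaged.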

Series [5] concerns the target Phosphatidylinositol 4-kinase type 2-alpha (Homo sapiens) (UniProt Q9BTU6). Description: Inhibition of flag-tagged recombinant PI4K2alpha (unknown origin) transfected in HEK293T cells upto 20 uM preincubated for 15 mins followed by addition of cold ATP/gamma32P-ATP measured after 25 mins. The settings on record: HEK-293T. Format: cell-based. The procedure, abridged: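 Enzymes cloned from DNASU plasmids, FLAG-tagged, transfected into HEK293T and FLAG-immunoprecipitated, eluted with FLAG peptide. 15 min inhibitor preincubation, 25 min reaction in 20 mM Bis-Tris propane pH 7.5, 10 mM MgCl2, 0.075 mM Triton X-100, 0.5 mM EGTA, 1 mM DTT, 100 µM PI, 500 ng/µL BSA, 2% DMSO, 10 µM ATP, 2 uCi γ32P-ATP; phosphorimaging.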

Series [6] deals with Phosphatidylinositol 3-kinase catalytic subunit type 3 (Homo sapiens, UniProt Q8NEB9). As to the kind of experiment: Inhibition of GST-tagged recombinant human full length VPS34 expressed in baculovirus upto 20 uM preincubated for 15 mins followed by addition of cold ATP/gamma32P-ATP measured after 1 hr in presence of MnCl2. In outline: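 Radiometric membrane-capture assay, 10 nM purchased vps34, 15 min preincubation with inhibitor, then 1 h reaction. Final: 50 mM HEPES pH 7.5, 0.1% CHAPS, 2mM MnCl2, 1 mM EGTA, 2 mM DTT, 100 µM PI in PI:DOPS:DOPC, 500 ng/µL BSA, 2% DMSO, 10 µM ATP, 2.5 uCi γ32P-ATP; spots washed, phosphorimaged.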
Phosphatidylinositol 3-kinase catalytic subunit type 3, sequence (Q8NEB9 whole entry): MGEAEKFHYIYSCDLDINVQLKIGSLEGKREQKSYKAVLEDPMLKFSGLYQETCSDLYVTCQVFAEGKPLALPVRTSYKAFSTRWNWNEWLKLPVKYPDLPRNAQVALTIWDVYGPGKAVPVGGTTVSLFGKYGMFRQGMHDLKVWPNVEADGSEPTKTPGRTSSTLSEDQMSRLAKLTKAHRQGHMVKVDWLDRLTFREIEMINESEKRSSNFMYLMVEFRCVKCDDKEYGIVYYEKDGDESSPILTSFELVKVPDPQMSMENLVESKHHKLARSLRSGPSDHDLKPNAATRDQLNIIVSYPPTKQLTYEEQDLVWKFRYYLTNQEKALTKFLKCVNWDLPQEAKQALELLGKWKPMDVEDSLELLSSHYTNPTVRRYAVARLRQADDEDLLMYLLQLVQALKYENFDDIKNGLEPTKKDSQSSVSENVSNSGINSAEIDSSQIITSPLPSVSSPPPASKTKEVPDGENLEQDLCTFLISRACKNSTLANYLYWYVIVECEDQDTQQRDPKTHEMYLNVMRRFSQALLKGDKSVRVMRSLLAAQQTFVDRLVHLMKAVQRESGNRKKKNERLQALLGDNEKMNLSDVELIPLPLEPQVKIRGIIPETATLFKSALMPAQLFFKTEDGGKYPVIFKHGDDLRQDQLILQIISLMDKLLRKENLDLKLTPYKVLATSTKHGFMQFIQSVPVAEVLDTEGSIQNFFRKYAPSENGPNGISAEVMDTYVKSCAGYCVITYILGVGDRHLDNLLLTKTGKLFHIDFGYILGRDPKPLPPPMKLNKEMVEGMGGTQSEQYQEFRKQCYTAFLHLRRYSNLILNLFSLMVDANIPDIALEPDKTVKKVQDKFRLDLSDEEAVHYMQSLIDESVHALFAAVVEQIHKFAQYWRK

Phosphatidylinositol 4-kinase type 2-alpha (Homo sapiens), sequence (Q9BTU6 whole entry): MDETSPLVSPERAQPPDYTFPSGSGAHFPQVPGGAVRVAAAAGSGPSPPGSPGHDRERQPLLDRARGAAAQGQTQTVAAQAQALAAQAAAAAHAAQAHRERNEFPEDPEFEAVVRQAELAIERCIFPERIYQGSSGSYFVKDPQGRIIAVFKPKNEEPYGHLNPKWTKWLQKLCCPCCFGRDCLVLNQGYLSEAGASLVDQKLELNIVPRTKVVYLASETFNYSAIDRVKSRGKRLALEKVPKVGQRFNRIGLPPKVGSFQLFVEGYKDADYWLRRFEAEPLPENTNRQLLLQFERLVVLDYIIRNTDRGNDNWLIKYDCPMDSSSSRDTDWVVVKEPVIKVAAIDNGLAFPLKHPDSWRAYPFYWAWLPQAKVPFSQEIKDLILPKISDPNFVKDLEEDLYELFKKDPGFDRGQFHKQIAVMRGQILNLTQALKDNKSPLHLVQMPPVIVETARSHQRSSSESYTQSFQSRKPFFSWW
Phosphatidylinositol 4,5-bisphosphate 3-kinase catalytic subunit gamma isoform, sequence (P48736 whole entry, canonical isoform): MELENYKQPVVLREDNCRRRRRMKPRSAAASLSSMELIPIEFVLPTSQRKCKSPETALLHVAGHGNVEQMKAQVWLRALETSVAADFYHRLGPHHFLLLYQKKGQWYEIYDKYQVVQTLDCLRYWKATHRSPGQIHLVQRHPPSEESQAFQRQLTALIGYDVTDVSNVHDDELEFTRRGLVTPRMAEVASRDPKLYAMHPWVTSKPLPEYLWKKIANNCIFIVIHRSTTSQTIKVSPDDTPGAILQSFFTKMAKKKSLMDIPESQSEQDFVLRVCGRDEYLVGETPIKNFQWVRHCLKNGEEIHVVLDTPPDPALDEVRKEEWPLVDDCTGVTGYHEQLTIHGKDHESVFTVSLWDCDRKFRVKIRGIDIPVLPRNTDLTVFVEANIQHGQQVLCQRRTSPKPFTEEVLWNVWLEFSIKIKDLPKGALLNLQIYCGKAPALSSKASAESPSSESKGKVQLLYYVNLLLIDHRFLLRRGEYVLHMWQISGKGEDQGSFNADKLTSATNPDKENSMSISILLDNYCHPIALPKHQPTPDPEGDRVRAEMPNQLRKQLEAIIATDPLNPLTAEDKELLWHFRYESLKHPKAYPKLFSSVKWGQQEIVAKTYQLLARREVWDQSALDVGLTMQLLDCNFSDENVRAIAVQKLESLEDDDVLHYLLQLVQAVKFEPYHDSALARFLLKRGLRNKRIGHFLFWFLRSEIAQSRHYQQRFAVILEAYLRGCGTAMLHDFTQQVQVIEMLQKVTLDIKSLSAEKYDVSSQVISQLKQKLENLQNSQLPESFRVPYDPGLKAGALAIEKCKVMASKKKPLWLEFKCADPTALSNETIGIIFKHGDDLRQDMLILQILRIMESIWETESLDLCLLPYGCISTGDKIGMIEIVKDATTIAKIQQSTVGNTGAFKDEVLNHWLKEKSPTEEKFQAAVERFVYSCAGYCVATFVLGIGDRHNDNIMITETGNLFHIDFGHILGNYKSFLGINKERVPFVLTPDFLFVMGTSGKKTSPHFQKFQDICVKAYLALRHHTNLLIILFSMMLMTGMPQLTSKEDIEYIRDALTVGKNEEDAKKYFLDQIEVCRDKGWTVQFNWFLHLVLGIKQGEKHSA

`COc1ccc(-c2sc(NC(=O)C3CCCC3)nc2C)cc1S(=O)(=O)Nc1ccc(O)cc1`: the figures for the IC50 in series [1], in series [3] and in series [4] were 1.05 µM, 1 µM and 2.6 µM, respectively. In series [2], this compound had a CC50 at 72 h of 14 µM. Also, the inhibition in series [5] was below 50%. The inhibition result in series [6] is “inactive”.

As to `COc1ccc(-c2sc(NC(=O)C(C)(C)C)nc2C)cc1S(=O)(=O)Nc1ccc(O)cc1`, the 50% inhibitory concentration (IC50) worked out at 20 µM in series [1], 1 µM in series [3] and 3 µM in series [4]. Also, in series [2], half-maximal cytotoxicity (CC50 at 72 h) was put at 32 µM. In addition, the inhibition in series [5] is below 20%. Further, the inhibition entry in series [6] was “inactive”.
